Measured values from ChEMBL document CHEMBL4041496, “Natural-Based Indirubins Display Potent Cytotoxicity toward Wild-Type and T315I-Resistant Leukemia Cell Lines” (J Nat Prod, 2016).
Active and inactive are the calls of the source. The rule behind the calls is not given here.

What was measured:
[1] = tested on: KCL-22; assay: Cytotoxicity against human KCL22 cells assessed as reduction in cell viability at 1 uM after 48 hrs by MTS assay; type: functional, cell-based
How it was run: (§1)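 Single-concentration screen: KCL-22 cells, or KCL-22 cells expressing T315I mutant Bcr-Abl, grown in RPMI-1640 with 10% FBS. Cells were seeded at 10 000/well, held overnight at 37 °C in 5% CO2, then exposed to 1 μM compound for 48 h, with DMSO as vehicle control. Viability was read by MTS tetrazolium-to-formazan conversion, absorbance 490 nm, in triplicate.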

[2] = tested on: KCL-22; assay: Cytotoxicity against human KCL22 cells harboring ABL1 T315I mutant assessed as reduction in cell viability at 1 uM after 48 hrs by MTS assay; type: functional, cell-based; how it was run: as §1

Compound | Activity [1] | Activity [2]
O=C1Nc2ccccc2/C1=C1/Nc2cc(Br)ccc2C1=O | inactive | inactive
O=C1Nc2cc(Br)c([N+](=O)[O-])cc2/C1=C1/Nc2ccccc2/C1=N\O | inactive | inactive
O=C1Nc2c(Br)cccc2/C1=C1/Nc2ccc(-c3nnn[nH]3)cc2/C1=N\O | inactive | inactive
O=C1Nc2c(F)cccc2/C1=C1/Nc2ccccc2C1=O | inactive | inactive
O=C1Nc2ccccc2/C1=C1/Nc2ccccc2/C1=N\O | inactive | inactive
COC(=O)c1ccc2c(c1)NC(=C1\C(=O)Nc3c1cccc3C(F)(F)F)/C2=N/OCCN1CCNCC1 | inactive | inactive
O=C1Nc2c(Br)cccc2/C1=C1/Nc2cc(C(=O)O)ccc2/C1=N\O | inactive | inactive
O=C1Nc2ccccc2/C1=C1/Nc2cc(Br)ccc2/C1=N\O | inactive | inactive
CN1C(=O)/C(=C2\Nc3ccccc3C2=O)c2cccc(Cl)c21 | inactive | inactive
O=C1Nc2c(Br)cccc2/C1=C1/Nc2ccccc2C1=O | inactive | inactive
O=C1Nc2c(Br)cccc2/C1=C1/Nc2ccc(-c3nnn[nH]3)cc2C1=O | inactive | inactive
COC(=O)c1ccc2c(c1)C(=N\O)/C(=C1/C(=O)Nc3c(Br)cccc31)N2 | inactive | inactive
COC(=O)c1ccc2c(c1)C(=O)/C(=C1/C(=O)N(C)c3c(Br)cccc31)N2 | inactive | inactive
O=C1Nc2c(Cl)cccc2/C1=C1/Nc2ccccc2/C1=N\O | inactive | inactive
CN1C(=O)/C(=C2\Nc3ccccc3\C2=N/O)c2cccc(I)c21 | inactive | inactive
CCN(CC)CCO/N=C1/C(=C2/C(=O)Nc3c(Br)cccc32)Nc2ccccc21 | inactive | inactive
CC(=O)O/N=C1/C(=C2/C(=O)N(C(C)=O)c3cc(Br)c([N+](=O)[O-])cc32)Nc2ccccc21 | inactive | inactive
COC(=O)c1ccc2c(c1)N/C(=C1\C(=O)Nc3c(Br)cccc31)C2=O | inactive | inactive
O=C1Nc2c(I)cccc2/C1=C1/Nc2ccccc2C1=O | inactive | inactive
O=C1Nc2c(cccc2C(F)(F)F)/C1=C1/Nc2ccccc2/C1=N\OCCN1CCNCC1 | inactive | inactive
O=C1Nc2c(cccc2C(F)(F)F)/C1=C1/Nc2ccc(C(=O)O)cc2/C1=N\O | inactive | inactive
COC(=O)c1ccc2c(c1)NC(=C1\C(=O)Nc3c1cccc3C(F)(F)F)/C2=N/O | inactive | inactive
O=C1Nc2c(cccc2C(F)(F)F)/C1=C1/Nc2ccc(C(=O)O)cc2/C1=N\OCCN1CCNCC1 | inactive | inactive
CN1C(=O)/C(=C2\Nc3ccccc3C2=O)c2cccc(I)c21 | inactive | inactive
COC(=O)c1ccc2c(c1)C(=N\OCCN1CCNCC1)/C(=C1/C(=O)Nc3c(Br)cccc31)N2 | inactive | inactive
O=C1Nc2cc(Cl)c(Cl)cc2/C1=C1/Nc2ccccc2C1=O | inactive | inactive
O=C1Nc2c(cccc2C(F)(F)F)/C1=C1/Nc2ccccc2/C1=N\O | inactive | inactive
N#Cc1ccc2c(c1)C(=O)/C(=C1/C(=O)Nc3c1cccc3C(F)(F)F)N2 | inactive | inactive
O=C1Nc2c(cccc2C(F)(F)F)/C1=C1/Nc2cc(C(=O)O)ccc2/C1=N\O | inactive | inactive
